Measured values gathered from unrelated publications.
Compare with care: the assays were run in different laboratories.
Target: Serine/threonine-protein kinase Sgk2 (SGK2, Homo sapiens, UniProt Q9HBY8)
Sequence (Q9HBY8 1-367, as in one of the studies): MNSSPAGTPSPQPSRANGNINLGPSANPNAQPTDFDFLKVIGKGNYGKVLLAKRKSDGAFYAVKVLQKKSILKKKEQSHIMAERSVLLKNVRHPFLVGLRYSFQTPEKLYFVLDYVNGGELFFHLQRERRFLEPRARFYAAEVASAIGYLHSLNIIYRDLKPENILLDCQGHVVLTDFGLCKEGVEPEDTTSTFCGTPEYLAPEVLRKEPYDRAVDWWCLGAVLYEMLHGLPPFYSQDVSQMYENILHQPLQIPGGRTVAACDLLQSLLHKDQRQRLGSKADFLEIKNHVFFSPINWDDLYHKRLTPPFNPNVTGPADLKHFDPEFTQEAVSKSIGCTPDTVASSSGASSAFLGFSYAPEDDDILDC

SMILES | assay | conditions | remaining binding [%]
O=C(NCC1CCOCC1)c1n[nH]cc1NC(=O)c1c(F)cccc1F | binding, competition with immobilised ligand | 1 µM | 94
F[C@@H]1CCN(c2nccc(-c3cnn4ncccc34)n2)C1 | binding | 1 µM | 92
CNC(=O)[C@@H]1CC[C@@H](n2c(-c3ccc4cnccc4c3)nc3ccc(C(=O)NCc4cccc(C(N)=O)c4)cc32)C1 | binding, competition with immobilised ligand | 1 µM | 100
O=C(NCCCN1CCOCC1)c1ccc(Nc2nccc(-c3cc4ccccc4s3)n2)cc1 | binding, competition with immobilised ligand | 1 µM | 55
COc1ncc2cc3ccccc3nc2c1C#N | cell-free assay, competition with immobilised ligand | 5 µM | 98
CN(c1nccc(-c2cnn3ncccc23)n1)C1CC1 | binding | 1 µM | 86
CCCOc1ccc([C@@H]2[C@@H](C(=O)O)[C@H](c3ccc4c(c3)OCO4)CN2CC(=O)Nc2c(CC)cccc2CC)cc1 | cell-free assay, competition with immobilised ligand | 1 µM | 69
O=C(c1ccc(Nc2nccc(-c3cc4ccccc4s3)n2)cc1)N1CCC(N2CCCC2)CC1 | binding, competition with immobilised ligand | 1 µM | 47
Cc1nc(N2CC[C@@H](O)C2)ncc1-c1cc(C(F)(F)F)cc2[nH]ncc12 | binding, competition with immobilised ligand | 1 µM | 88
N[C@@H]1CCN(c2nccc(-c3cnn4ncccc34)n2)C1 | binding | 1 µM | 100
Nc1ncc2c(n1)-c1c([nH]c3ccc(C#CC4CC4)cc13)CCCC2 | binding, competition with immobilised ligand | 1 µM | 96
CC1=C(C#N)[C@@H](c2ccc3[nH]nc(C)c3c2)C(C#N)=C(c2ccc(Cl)cc2)N1 | cell-free assay, competition with immobilised ligand | 1 µM | 100
C[C@H]1CCN(c2nccc(-c3cnn4ncccc34)n2)C1 | binding | 1 µM | 65
COc1cnc(Nc2cccc(S(N)(=O)=O)c2)nc1N1CCN(c2ccccc2)C(=O)C1 | binding, competition with immobilised ligand | 1 µM | 83
CCOC(=O)c1cc2cc(-c3cc(C(=O)NCc4ccc(C(=O)O)cc4)nn3C)ccc2[nH]1 | cell-free assay, competition with immobilised ligand | 0.1 µM | 100
CC1CCCN1c1nccc(-c2cnn3ncccc23)n1 (centres unmarked) | binding | 1 µM | 94
CC1=C(C#N)C(c2ccc3c(c2)c(NC(=O)c2ccccc2C)nn3C)C(C#N)=C(C)N1 | cell-free assay, competition with immobilised ligand | 1 µM | 73
c1cnn2ncc(-c3ccnc(N4CCC45COC5)n3)c2c1 | binding | 1 µM | 65
O=C(c1ccc(Nc2ncc(Cl)c(-c3ccc(Cl)s3)n2)cc1)N1CCC(N2CCCC2)CC1 | binding, competition with immobilised ligand | 1 µM | 100
O=C(Nc1cccnn1)N1CC(C/C=C/c2cncc(Oc3ccc(C(F)(F)F)cn3)n2)C1 | cell-free assay, competition with immobilised ligand | 1 µM | 74
